Measured values taken from ChEMBL document CHEMBL1275392, “Assessment of chemoselective neoglycosylation methods using chlorambucil as a model” (2010).

Assays:
Type in all cases: functional
MDA-MB-231 [1] = test: Growth inhibition of human MDA-MB-231 cells at 10 uM after 7 days by celltiter-glo assay; settings: MDA-MB-231, 168 h, read-out: GI
HL-60(TB) [2] = test: Growth inhibition of human HL-60(TB) cells after 7 days by celltiter-glo assay; settings: HL-60, 168 h
SNB-75 = test: Growth inhibition of human SNB75 cells after 7 days by celltiter-glo assay; settings: SNB-75, 168 h
U-251 = test: Growth inhibition of human U251 cells after 7 days by celltiter-glo assay; settings: U-251, 168 h
HT-29 = test: Ratio of compound GI50 to chlorambucil GI50 for human HT-29 cells
SK-MEL-5 [3] = test: Growth inhibition of human SK-MEL-5 cells at 10 uM after 7 days by celltiter-glo assay; settings: SK-MEL-5, 168 h, read-out: GI
OVCAR-4 = test: Growth inhibition of human OVCAR4 cells at 10 uM after 7 days by celltiter-glo assay; settings: OVCAR-4, 168 h, read-out: GI
SK-MEL-5 [4] = test: Growth inhibition of human SK-MEL-5 cells after 7 days by celltiter-glo assay; settings: SK-MEL-5, 168 h
BT-549 = test: Growth inhibition of human BT549 cells after 7 days by celltiter-glo assay; settings: BT-549, 168 h
NCI-H322M = test: Growth inhibition of human NCI-H322M cells at 10 uM after 7 days by celltiter-glo assay; settings: 168 h, read-out: GI
CCRF-CEM = test: Growth inhibition of human CCRF-CEM cells after 7 days by celltiter-glo assay; settings: 168 h
DU-145 = test: Growth inhibition of human DU145 cells after 7 days by celltiter-glo assay; settings: DU-145, 168 h
A549 = test: Growth inhibition of human A549 cells expressing p53 after 7 days by celltiter-glo assay; settings: A549, 168 h
LOX IMVI = test: Growth inhibition of human LOXIMVI cells at 10 uM after 7 days by celltiter-glo assay; settings: 168 h, read-out: GI
[5] = Growth inhibition of human p53 deficient H1299 cells after 7 days by celltiter-glo assay; settings: NCI-H1299, 168 h
Method in brief: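 Cells seeded at 500 per well in 384-well plates. Compounds came from 30 mM DMSO stocks, serially diluted and tested in quadruplicate. Incubation was 7 d at 37 °C under 5% CO2. Calcein AM (10 μM) and EthD-1 were added, followed by a fluorescence read. CellTiter-Glo lysis was then done for 10 min at room temperature, with a luminescence read. GI50 came from curve fitting.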

MDA-MB-435 = test: Growth inhibition of human MDA-MB-435 cells at 10 uM after 7 days by celltiter-glo assay; settings: MDA-MB-435, 168 h, read-out: GI
SN12C = test: Growth inhibition of human SN12C cells after 7 days by celltiter-glo assay; settings: 168 h
OVCAR-3 = test: Growth inhibition of human OVCAR-3 cells after 7 days by celltiter-glo assay; settings: OVCAR-3, 168 h
NCI-H522 = test: Growth inhibition of human NCI-H522 cells at 10 uM after 7 days by celltiter-glo assay; settings: NCI-H522, 168 h, read-out: GI
SF-539 = test: Growth inhibition of human SF539 cells at 10 uM after 7 days by celltiter-glo assay; settings: SF-539, 168 h, read-out: GI
PC-3 = test: Growth inhibition of human PC3 cells at 10 uM after 7 days by celltiter-glo assay; settings: PC-3, 168 h, read-out: GI
HCC 2998 = test: Growth inhibition of human HCC2998 cells at 10 uM after 7 days by celltiter-glo assay; settings: HCC 2998, 168 h, read-out: GI
HCT-116 [6] = test: Growth inhibition of human HCT116 cells after 7 days by celltiter-glo assay; settings: HCT-116, 168 h
MDA-MB-231 [7] = test: Growth inhibition of human MDA-MB-231 cells after 7 days by celltiter-glo assay; settings: MDA-MB-231, 168 h
ACHN [8] = test: Growth inhibition of human ACHN cells after 7 days by celltiter-glo assay; settings: 168 h
CAKI-1 = test: Growth inhibition of human Caki1 cells at 10 uM after 7 days by celltiter-glo assay; settings: CAKI-1, 168 h, read-out: GI
SR = test: Growth inhibition of human SR cells at 10 uM after 7 days by celltiter-glo assay; settings: 168 h, read-out: GI
HL-60(TB) [9] = test: Growth inhibition of human HL-60(TB) cells at 10 uM after 7 days by celltiter-glo assay; settings: HL-60, 168 h, read-out: GI
UO-31 = test: Growth inhibition of human UO31 cells at 10 uM after 7 days by celltiter-glo assay; settings: UO-31, 168 h, read-out: GI
EKVX = test: Growth inhibition of human EKVX cells at 10 uM after 7 days by celltiter-glo assay; settings: 168 h, read-out: GI
SF-268 [10] = test: Growth inhibition of human SF268 cells after 7 days by celltiter-glo assay; settings: SF-268, 168 h
HCT-116 [11] = test: Growth inhibition of human HCT116 cells at 10 uM after 7 days by celltiter-glo assay; settings: HCT-116, 168 h, read-out: GI
KM12 = test: Growth inhibition of human KM12 cells after 7 days by celltiter-glo assay; settings: KM12, 168 h
M14 = test: Growth inhibition of human M14 cells at 10 uM after 7 days by celltiter-glo assay; settings: M14, 168 h, read-out: GI
UACC-62 = test: Growth inhibition of human UACC62 cells at 10 uM after 7 days by celltiter-glo assay; settings: UACC-62, 168 h, read-out: GI
NCI-H23 = test: Growth inhibition of human NCI-H23 cells after 7 days by celltiter-glo assay; settings: NCI-H23, 168 h
SF-268 [12] = test: Growth inhibition of human SF268 cells at 10 uM after 7 days by celltiter-glo assay; settings: SF-268, 168 h, read-out: GI
ACHN [13] = test: Growth inhibition of human ACHN cells at 10 uM after 7 days by celltiter-glo assay; settings: 168 h, read-out: GI
SK-MEL-2 = test: Growth inhibition of human SK-MEL-2 cells at 10 uM after 7 days by celltiter-glo assay; settings: SK-MEL-2, 168 h, read-out: GI
T47D = test: Growth inhibition of human T47D cells after 7 days by celltiter-glo assay; settings: 168 h
Malme-3M = test: Growth inhibition of human MALME-3M cells at 10 uM after 7 days by celltiter-glo assay; settings: 168 h, read-out: GI
HOP-92 = test: Growth inhibition of human HOP92 cells after 7 days by celltiter-glo assay; settings: HOP-92, 168 h
SK-OV-3 = test: Growth inhibition of human SKOV3 cells at 10 uM after 7 days by celltiter-glo assay; settings: SK-OV-3, 168 h, read-out: GI
NCI-H226 = test: Growth inhibition of human NCI-H226 cells after 7 days by celltiter-glo assay; settings: NCI-H226, 168 h

Compound `CON(CCCc1ccc(N(CCCl)CCCl)cc1)C1OC[C@@H](O)[C@@H]1O` (some centres undefined) has an inhibition of growth at 10 µM (MDA-MB-231 [1]) of 87.5%, a GI50 (HL-60(TB) [2]) of 1.88 µM and a GI50 (SNB-75) of 19.5 µM. It also gave a GI50 (U-251) of 13.1 µM, a RatioGI50 (HT-29) of 12 and an inhibition of growth at 10 µM (SK-MEL-5 [3]) of 79%. For the same compound, the inhibition of growth at 10 µM (OVCAR-4) was 77.2%, the GI50 (SK-MEL-5 [4]) was 17.7 µM and the GI50 (BT-549) was 13.4 µM. For the same compound, the inhibition of growth at 10 µM (NCI-H322M) was 99%, the GI50 (CCRF-CEM) was 2.36 µM and the GI50 (DU-145) was 1.8 µM. The GI50 (A549) was 1.1 µM, the inhibition of growth at 10 µM (LOX IMVI) was 54.8% and the GI50 [5] was 0.37 µM. The inhibition of growth at 10 µM (MDA-MB-435) was 83%, the GI50 (SN12C) was 7.06 µM and the GI50 (OVCAR-3) was 15.3 µM. The inhibition of growth at 10 µM (NCI-H522) was 52.4%, the inhibition of growth at 10 µM (SF-539) was 51.8% and the inhibition of growth at 10 µM (PC-3) was 72.5%. It also gave an inhibition of growth at 10 µM (HCC 2998) of 73.3%, a GI50 (HCT-116 [6]) of 14.5 µM and a GI50 (MDA-MB-231 [7]) of 1.39 µM. For the same compound, the GI50 (ACHN [8]) was 4.34 µM, the inhibition of growth at 10 µM (CAKI-1) was 13.6% and the inhibition of growth at 10 µM (SR) was 48.7%. It also gave an inhibition of growth at 10 µM (HL-60(TB) [9]) of 68.3%, an inhibition of growth at 10 µM (UO-31) of 54.4% and an inhibition of growth at 10 µM (EKVX) of 91.2%. It also gave a GI50 (SF-268 [10]) of 1.5 µM, an inhibition of growth at 10 µM (HCT-116 [11]) of 69.4% and a GI50 (KM12) of 30 µM. It also gave an inhibition of growth at 10 µM (M14) of 67.2%, an inhibition of growth at 10 µM (UACC-62) of 52.1% and a GI50 (NCI-H23) of 7.15 µM. It also gave an inhibition of growth at 10 µM (SF-268 [12]) of 67.8%, an inhibition of growth at 10 µM (ACHN [13]) of 14.3% and an inhibition of growth at 10 µM (SK-MEL-2) of 100%. For the same compound, the GI50 (T47D) was 6.37 µM, the inhibition of growth at 10 µM (Malme-3M) was 69.7% and the GI50 (HOP-92) was 4.03 µM. The inhibition of growth at 10 µM (SK-OV-3) was 72.8% and the GI50 (NCI-H226) was 0.925 µM.
